PAFAH1B2 inh: inhibitors of human PAFAH1B2. recombinant PAFAH1B2, FP-rhodamine activity probe, fluorescence polarization. inhibition, % at 3.39 µM. 340,000 tested, 1.2% active;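 active means inhibition above the mean of all tested compounds plus 3 SD, cut at about 24% in these data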
Target sequence (P68402 whole entry, looked up): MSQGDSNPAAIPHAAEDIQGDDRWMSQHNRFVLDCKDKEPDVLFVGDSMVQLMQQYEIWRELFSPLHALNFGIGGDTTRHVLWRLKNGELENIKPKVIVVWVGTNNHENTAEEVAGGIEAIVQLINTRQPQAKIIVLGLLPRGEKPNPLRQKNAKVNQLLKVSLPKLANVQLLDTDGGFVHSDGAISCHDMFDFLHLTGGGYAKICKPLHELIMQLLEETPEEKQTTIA
PAFAH2 FP inh: inhibitors of human PAFAH2; recombinant PAFAH2, FP-rhodamine activity probe, fluorescence polarization; inhibition, % at 3.39 µM; 340,000 tested, 0.99% active; Q99487;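 active means inhibition above the mean over all tested compounds plus 3 SD, cut at about 30% in these data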;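 further: inhibitors block probe labeling of enzyme so polarization drops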
pPAFAH FP inh: inhibitors of human plasma PAF acetylhydrolase (pPAFAH) | Q13093 | recombinant pPAFAH, FP-rhodamine probe fluorescence polarization | inhibition, % at 3.39 µM | 330,000 tested, 1.5% active | AID 463082;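 active means inhibition above the mean inhibition across the screen plus 3 SD, cut at about 25% in these data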;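 further: inhibitors block binding of the rhodamine activity-based probe so polarization drops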
Target sequence (Q13093 whole entry, looked up): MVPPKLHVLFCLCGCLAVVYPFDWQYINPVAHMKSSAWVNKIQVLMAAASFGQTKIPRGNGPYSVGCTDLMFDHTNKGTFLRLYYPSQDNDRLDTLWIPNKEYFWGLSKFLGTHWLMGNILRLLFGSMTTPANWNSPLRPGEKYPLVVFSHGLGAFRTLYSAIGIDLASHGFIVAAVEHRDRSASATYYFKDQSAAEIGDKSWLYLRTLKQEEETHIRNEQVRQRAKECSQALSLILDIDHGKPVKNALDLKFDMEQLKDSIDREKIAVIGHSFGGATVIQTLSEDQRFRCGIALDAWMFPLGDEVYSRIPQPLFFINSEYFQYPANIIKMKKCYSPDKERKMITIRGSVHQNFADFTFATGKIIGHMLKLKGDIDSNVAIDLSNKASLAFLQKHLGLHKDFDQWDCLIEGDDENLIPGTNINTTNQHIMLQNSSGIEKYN
PAFAH1B3 FP inh: inhibitors of human PAFAH1B3; Q15102; recombinant PAFAH1B3, FP-rhodamine probe, fluorescence polarization; inhibition, % at 3.39 µM; 340,000 tested, 0.28% active; AID 492972;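 active means inhibition above the screen-wide average of all tested compounds plus 3 SD, cut at about 25% in these data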
Apaf-1 inh: inhibitors of human Apaf-1 apoptosome | 330,000 tested, 0.71% active | reconstituted apoptosome caspase-3 activity, DEVD-Rh110 fluorescence | inhibition, % at 20 µM | O14727; active means inhibition of at least 40% at 20 µM
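Material: reconstituted apoptosome with Apaf-1, cytochrome c, caspase-9, procaspase-3, dATP / Buffer or medium: pH 7.5 Hepes buffer with CHAPS, BSA, DTT / Also added: cytochrome c with DEVD-Rh110 / Schedule: compound with Apaf-1, dATP, procaspase-3 30 min, then 50 min reaction, room temperature / Technique: rhodamine 110 fluorescence at Ex 480/Em 540 nm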
PAFAH1B3 conf FP: PAFAH1B3 (human) inhibition, confirmed. shares compounds with PAFAH1B3 FP inh. recombinant PAFAH1B3, FP-Rh activity-based probe, fluorescence polarization. inhibition, % at 3.39 µM. 390 tested, 30% active;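 active means average inhibition over triplicate runs above the hit cutoff set in the earlier primary screen, cut at about 25% in these data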
Of the large screens only hits and unclear results are named; the others gave an inactive call (follow-up assays come after a bar, where shown). Rows were chosen to be rich in hits. Some 3.1% of all compounds tested hit in one or more screens of this group.

C=CCn1c(NC(=O)c2ccc(Br)o2)c(S(=O)(=O)c2ccccc2)c2nc3ccccc3nc21	PAFAH1B3 FP inh 52.9, Apaf-1 inh 62.8 | PAFAH1B3 conf FP inactive
CCOC(=O)C1=C(C)NC(C)=C(C(=O)OCC)C1C(=O)OCC(=O)NC1(C#N)CCCCC1	none
COc1ccc2[nH]c(C(=O)N/N=C/c3ccc(O)cc3O)cc2c1	PAFAH1B3 FP inh 48.2 (no result: pPAFAH FP inh) | PAFAH1B3 conf FP inactive
CC1(c2cccc(Br)c2)NC(=O)N(CC(=O)Nc2ccc(F)cc2)C1=O (stereo not drawn)	none
O=C(O)c1cc(NN=C2c3ccccc3-c3ccccc32)ccc1Cl	PAFAH1B3 FP inh 47.7 | PAFAH1B3 conf FP 37.2
COc1cc(OC)c(/C=N/NC(=O)c2ccncc2)c(OC)c1	none
CC(C)C1Nc2ccc(C(=O)O)cc2C2C=CCC21 (stereo not drawn)	PAFAH1B3 FP inh 29.1 | PAFAH1B3 conf FP inactive
O=C(Cn1c(=O)oc2ccccc21)Nc1cccc(Cl)c1	none
COc1cc(NCCCC(C)N)c2ncccc2c1 (stereo not drawn)	PAFAH1B3 FP inh 53.1 (no result: pPAFAH FP inh, Apaf-1 inh) | PAFAH1B3 conf FP inactive
CSCCC(=O)NC1CCCN(CCc2ccccc2)C1 (stereo not drawn)	none
CCC(C)c1c(NS(=O)(=O)c2ccc(C)cc2)o[nH]c1=O (stereo not drawn)	none (no result: pPAFAH FP inh, Apaf-1 inh)
CSc1cccc(NC(=O)CCNS(=O)(=O)c2ccc3[nH]c(=O)oc3c2)c1	none
COc1cccc(-c2nc(CS(=O)CC(=O)NC3CCCCC3)c(C)o2)c1 (stereo not drawn)	none
CN(C)c1ccc(NC2=C(Cl)C(=O)c3ccccc3C2=O)cc1	PAFAH1B3 FP inh 39.0, Apaf-1 inh 42.9 | PAFAH1B3 conf FP inactive
COCCCNC(=O)c1ccc(CS(=O)(=O)c2ccc(Br)cc2)o1	PAFAH1B3 FP inh 29.2 | PAFAH1B3 conf FP inactive
CC(=C1C(=O)c2ccccc2C1=O)N1CCc2ccccc2C1	PAFAH1B3 FP inh 27.0 | PAFAH1B3 conf FP inactive
Cc1ccc(S(=O)(=O)N2CCN(C(=O)COC(=O)c3ccc(Cl)nc3)CC2)c(C)c1	none
COc1ccc(N(/N=C2\Sc3ccccc3C2=O)C(C)=O)cc1	PAFAH1B3 FP inh 54.4 (no result: pPAFAH FP inh, Apaf-1 inh) | PAFAH1B3 conf FP 60.3
O=C(O)COc1ccccc1/C=N/NC(=O)CSc1nnc(SCc2cccc3ccccc23)s1	none
Brc1ccc(-c2csc(Nc3nc(-c4ccc(Br)cc4)cs3)n2)cc1	PAFAH1B3 FP inh 33.7 | PAFAH1B3 conf FP inactive
CC1(C)CC(=O)c2c(Cc3ccccc3)n[nH]c2C1	none
O=C(O)c1cccc(NN=C2c3ccccc3-c3ccccc32)c1	PAFAH1B3 FP inh 42.1 (no result: pPAFAH FP inh, Apaf-1 inh) | PAFAH1B3 conf FP 30.8
O=C(NCc1ccco1)c1cccc(Nc2nc3ccc(Br)cc3[nH]2)c1	PAFAH1B3 FP inh 32.0 | PAFAH1B3 conf FP inactive
Cc1cccc2c1NC(=O)C2=O	PAFAH1B3 FP inh 36.3 (no result: pPAFAH FP inh, Apaf-1 inh) | PAFAH1B3 conf FP inactive
COc1ccc(/C=C/C(=O)NC(=S)Nc2cc([N+](=O)[O-])ccc2O)cc1OC	PAFAH1B3 FP inh 35.0 | PAFAH1B3 conf FP 31.1
Cn1c2ccccc2c(=O)c2ccc(C#Cc3ccc(N)cc3)cc21	PAFAH1B3 FP inh 35.3 | PAFAH1B3 conf FP inactive
CCCCCCc1c(O)c2ccccc2[nH]c1=O	none
CC(NC1=CC(=O)c2cccnc2C1=O)C(O)c1ccccc1 (stereo not drawn)	PAFAH1B3 FP inh 56.3 (no result: pPAFAH FP inh, Apaf-1 inh) | PAFAH1B3 conf FP 42.6
O=C(NCc1ccncc1)C1CCN(S(=O)(=O)c2ccc(Cl)c(C(F)(F)F)c2)CC1	none (no result: pPAFAH FP inh)
COc1cc2ccccc2cc1C(=O)Nc1nccs1	none
Nc1nc2c(s1)COc1ccccc1-2	none
Cc1nc(S/C(=C\c2ccc(-c3ccc(C(=O)O)c(Cl)c3)o2)C(=O)O)n[nH]1	PAFAH1B3 FP inh 41.7 (no result: pPAFAH FP inh, Apaf-1 inh) | PAFAH1B3 conf FP 27.0
CCc1nnc(NC(=O)c2sc3nc4cc(C)ccc4cc3c2N)s1	PAFAH1B3 FP inh 27.3 | PAFAH1B3 conf FP inactive
CCCc1cc(=O)oc2c(CN3CCCC3)c(O)ccc12	none
O=C(COC(=O)c1ccc([N+](=O)[O-])s1)Nc1ncc(C(F)(F)F)cc1Cl	PAFAH1B3 FP inh 30.4 | PAFAH1B3 conf FP inactive
O=C(CN(C(=O)CCC(=O)Nc1ccccn1)c1ccc(F)cc1)NCc1ccc(F)cc1	none
O=C1c2cccc3c([N+](=O)[O-])ccc(c23)C(=O)N1c1ccccn1	PAFAH1B3 FP inh 28.7 | PAFAH1B3 conf FP 38.6
Nc1nc(NCc2ccco2)nn1-c1ccccc1	PAFAH1B3 FP inh 26.5 | PAFAH1B3 conf FP inactive
CCc1ccc(/C=C/C(=O)C2C(=O)c3ccccc3C2=O)cc1	PAFAH1B3 FP inh 27.6 | PAFAH1B3 conf FP inactive
O=C(Cc1c(Cl)cccc1Cl)N1CCN(S(=O)(=O)c2cccs2)CC1	none
CNc1ccccc1C(=O)OCC(=O)c1ccc(F)cc1	none
O=C(Cn1c(=S)[nH]c2ccccc2c1=O)N1CCN(c2ccccc2)CC1	PAFAH1B3 FP inh 25.7 | PAFAH1B3 conf FP inactive
CCOc1ccc(NC(=O)CNC(=O)c2nn(-c3ccc(OC)cc3)c(=O)c3ccccc23)cc1	none
O=C(N/N=C/c1ccccc1O)NC12CC3CC(CC(C3)C1)C2	PAFAH1B3 FP inh 26.2 | PAFAH1B3 conf FP inactive
Nc1cnccc1C(=O)O	PAFAH1B3 FP inh 27.9 | PAFAH1B3 conf FP inactive
CNC(=O)c1[nH]nc2c1CCc1cc(OC)ccc1-2	PAFAH1B3 FP inh 28.2 | PAFAH1B3 conf FP inactive
CC(=O)N(Cc1ccc(F)cc1)C1=C(NCc2ccccc2)C(=O)c2ccccc2C1=O	PAFAH1B3 FP inh 42.2 (no result: pPAFAH FP inh, Apaf-1 inh) | PAFAH1B3 conf FP inactive
[O-][n+]1c2c(c3c4non(O)c4ccc31)CCCC2	PAFAH1B3 FP inh 27.7 | PAFAH1B3 conf FP inactive
Cc1cccc(C)c1OCC(=O)NNC(=S)NC(=O)C1CC1	none
CN(O)/C=c1/ccc2c(n1)C(=O)C=CC=2	PAFAH1B3 FP inh 35.0 | PAFAH1B3 conf FP 44.9
Cc1ccc(S(=O)(=O)N2CCN(C(=O)CN3CCN(c4ccc(O)cc4)CC3)CC2)cc1	none (no result: pPAFAH FP inh, Apaf-1 inh)
CC1CCCN(C(=O)c2ccc3ncsc3c2)C1 (stereo not drawn)	none (no result: pPAFAH FP inh)
O=C1C(Cl)=C(Nc2ccc3cn[nH]c3c2)C(=O)c2ccccc21	PAFAH1B3 FP inh 38.2 (no result: Apaf-1 inh) | PAFAH1B3 conf FP 27.3
Cc1ccc(C(C)C)c(OCc2ccc(C(=O)N/N=C/c3ccc(O)cc3O)cc2)c1	PAFAH1B3 FP inh 41.9 (no result: Apaf-1 inh) | PAFAH1B3 conf FP 25.9
Cc1cc(C)n2nc(C(=O)OCC(=O)N(C)CC(=O)Nc3ccccc3Cl)nc2n1	none
O=C1C(=O)c2c(ccc3ccccc23)-c2ccccc21	PAFAH1B3 FP inh 56.2 (no result: pPAFAH FP inh, Apaf-1 inh) | PAFAH1B3 conf FP inactive
COc1ccc(-c2ccc3sc4ccccc4c(=O)c3c2)cn1	none
CC(C)(C)c1ccc(OCCC(=O)NNC(=O)c2ccncc2)cc1	none
COc1ccccc1NS(=O)(=O)c1cccc(C(=O)NCC(c2ccc(F)cc2)N2CCOCC2)c1 (stereo not drawn)	PAFAH1B3 FP inh 32.5 | PAFAH1B3 conf FP inactive
COc1ccc(C(=O)OCC(=O)c2c(N)n(C)c(=O)n(C)c2=O)c(OC)c1OC	PAFAH1B3 FP inh 25.6 | PAFAH1B3 conf FP inactive

Assay outcomes: PubChem, several laboratories
